In the EternaBench riboswitch data:

Test system: MS2 coat protein
Assay: apparent Kd, MS2 coat protein; higher = weaker binding; RNA-MaP array; FMN 200 µM where present
Method in brief: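 Designs on Illumina sequencing-chip clusters, transcribed by stalled E. coli RNA polymerase, were exposed to SNAP-549-labelled MS2 coat protein in doubling steps from 0.7 or 1.5 nM up to 3 µM, without and then with constant ligand. The buffer held 100 mM Tris-HCl pH 7.5, 80 mM KCl, 4 mM MgCl2, BSA, DTT, yeast tRNA and Tween-20. Apparent Kd values are medians of filtered per-cluster binding-curve fits to green signal normalised to red-channel RNA signal and control-cluster median Fmax.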

[1] = designed as: ON switch for flavin mononucleotide, no ligand
[2] = ligand present: flavin mononucleotide, designed as: ON switch for flavin mononucleotide
[3] = designed as: OFF switch for flavin mononucleotide, no ligand
[4] = ligand present: flavin mononucleotide, designed as: OFF switch for flavin mononucleotide

Sequence	apparent Kd [1] [nM]	apparent Kd [2] [nM]	apparent Kd [3] [nM]	apparent Kd [4] [nM]
ACAUGAGGAUCACCCAUGUGAACAUAGGAUAUUGGUGAUCAGGCAUGUUAUACAGGAUAUGUCUGCGAGAAGGGUGCACGUUGC	524	412		
UGCUACAUGAGGAUCACCCAUGUAAUGUGGGAUUCGUUAGGACAGGAUAUGAUUGUAUAGUUUUUUCAGAAGGGUCAUUACUUU			69.2	135
UUUUUCUCAGGAUAUACAUGAGGAUCACCCAUGUAUAUUAGUGAUAAUACAUGGGAAUGUAGAAGGGAGCUCAU			164	123
UUGAAUUAUAAGGAUAUGGGAGUCGAUAGACACCCAGAAGGUAUAACAUGAGGAUCACCCAUGUGUCCUAUCUU			22.2	23.4
AUUAUAUAGGUAGGAUAUAGAAUAUUAUUUUAACAUGAGGAUCACCCAUGUAACCUUAUGUGUAGCUAGAAGGACCAUUUAUUA			78	154
CCUCCACAUGAGGAUCACCCAUGUCAGGAUAUCGUGUGUGCGUUUUCGGUCUUUCGCGCGAGAAGGGACGUCUG			30.6	34.9
CCAGAUAUGUAAGGAUAUAUAGUGGAAUACACUAUAGAAGGUAUGUGAGAACAUGAGGAUCACCCAUGUCAUUGGAUAUCUGGA	37.1	39.3		
GUCUGGUUAGGAUAUACAGUGUCCACGAGUUAGUUGCCCUAACAUGAGGAUCACCCAUGUAGAAGGAGCGAGAA			22.2	22.6
GAGUAGAUCCGAGGAUAUACAAUCCGGAAACGGUACAUGAGGAUCACCCAUGUAGAAGGCGGAUCUACAGGUACUAAAGUACCC			5.73	8.11
GAGGUAUUCGUAGGAUAUCCGUCGCCACCGUGUGGAGAAGGACGAACAUGAGGAUCACCCAUGUAUCAUGGUGUGGACGCUUUC			71.5	82.8
CGGCCGUAAGGAUAUACAUGAGGAUCACCCAUGUAUGGAAUAGCAUGAGGCGGCCCAGGUAGAAGGUAUGCCCG			20.8	30.5
GUGUAGAUAUCAGGAUAUCUAUUUCCUACAUGAGGAUCACCCAUGUAGAUGAUCACCCAUGUAAAGGAGAAGGGAUGUCUAUAC	163	138		
GGAUAGGACAGAGGAUAUACGUGAUAGAGAUACUAGCAAAAUUUCCUCACAUGAGGAUCACCCAUGUAGAAGGCUGUCCUAUCG			310	115
CCACGUCACAUUAACAUGAGGAUCACCCAUGUCUCUAGACAUGAGGAUAUGGAUCCUAAUUGGAUCCAGAAGGCAUGGACGUGG	1420	138		
GUAGCUAUCGGAGGAUAUUCAUACUGGAAACGGACAUGAGGAUCACCCAUGUGGCGAAAGCCUUGGGAGAAGGCUGAUAGCUAC	139	7.72		
GGCUAGUCAGGAUAUACGAACAUGUCGCCAGAUGUCAAGGUACAUGAGGAUCACCCAUGUAGAAGGGACUAGCC			42.7	168
CGCUGGACUGAGAAGGCCAUGUGGGACGCGAACAGUGAUGUUAGGGCAUGGAGGAUAUCAGACAUGAGGAUCACCCAUGUAACC	392	38		
GUAGAGUCAGGAUAUACAAAACCAUCGAUAGAUGGAUCCAUACAUGAGGAUCACCCAUGUAGAAGGGACUCUAC			20.3	21.5
AGCUAGUCAGGAUAUACGAACAUGUCAAAAGACGUGAAGGGACAUGAGGAUCACCCAUGUAGAAGGGACUAGCA			40	170

Sequence	apparent Kd [1] [nM]	apparent Kd [2] [nM]	apparent Kd [3] [nM]	apparent Kd [4] [nM]
GUAGCUAUCGGAGGAUAUUCAUACCGGAAACGGACAUGAGGAUCACCCAUGUCGCGAAAGCGUUGGGAGAAGGCCGAUAGCUAC	237	21.4		
AAUGCGGCAGGAUAUACAUGAGGAUCACCCAUGUAGAUCAGAUAUAUGGUCGAACCAUGUAGAAGGGCCGCAAA			34.3	129
CCGGAUAUGCAGGAUAUCGUAACGGAAACGUUACGAGAAGGGUAUACAUGAGGAUCACCCAUGUGUCCUACCGG			28.1	32.3
CGUAGUCCGUAGAAGGGUGACAUGAGGAUCACCCAUGUGCGAGCCGAGGGAGUCAGCGGCUCGCCACAGGAUAUACGGAGCACG	44.5	52.9		
CGUAGGCCUCUCAACAUGAGGAUCACCCAUGUACGUGAAACGUAGGAUAUCACACAACUAAUGUGUGAGAAGGGCGCGCCGGAG	126	124		
GGAUCGUAUGUGAGGAUAUACCACUGGAUACAGUGGUAGAAGGCACAUGAGGAUCACCCAUGUCCUAUCGAUCC			146	196
AUGCUAUACGAAGGAUAUGGUUACAUGAGGAUCACCCAUGUAUUUUUUGUGAUCUUGUUUAAGUUCCAGAAGGUCGUAUAGCUA			486	617
ACAAAUGGAGGAUAUACAUGAGGAUCACCCAUGUUUAUCCUACAUGUGUGAUAAUAAUGUAGAAGGCCAUUUGA			19.7	13.2
GCCCUAAAGCGGGCCGACCAUACAUGAGGAUCACCCAUGUCGAGAAGGUGCUCACGGGUGGGUGGCAAGGAUAUCGGGUCGGAA	65.6	32.6		
AUUAUUAUAAAUUAAGGAAGAAUCAGAAGGCGUUACAUGAGGAUCACCCAUGUUUUGUAUAGUAACGAGGAUAUGAUAUGGAAA			17.5	14
ACCGUGUCAGGAUAUCCUGCUGUGCGGACUCUGUCUUCACGGGAGAAGGGACAUGAGGAUCACCCAUGUUUGAG			20.2	25.4
UCACGGGACUAAGGAUAUAUGAGUACCAUUUACAUAGAAGGUAGAAUGUUAGAUCAUAAACUAAACAUGAGGAUCACCCAUGUU			19.4	18.6
GCCCUUCGUGGAAGGGCAAAAGGACAGGAUAUCGCUUAAACAUGAGGAUCACCCAUGUCCGUUAACGAGAAGGGUCGAAUAAAU	64.2	12		
CGUUAAUAUCGAGGAUAUGUCUAGACACAUGAGGAUCACCCAUGUAUGUGUAUAGAAGGCGAUAUUAACAGCAUGUUACAUGCU	41	16.7		
CUUUCGUGAGGAUAUGUGGCUUCGAUCGUGAAAUCGAGGCUACAGAAGGCACAUGAGGAUCACCCAUGUUCCUC			34.3	410
AAAAAACAUGAGGAUCACCCAUGUCAAAAGACAUGAGGAUAUGUACAGACUUCGGUCUGUACAGAAGGCAUGAAAA	489	43.6		
CCGCCCUGGAGAGGAUAUGAUCCGUACUAAAGGUCAGAAGGCUCCGAGUUACAUGAGGAUCACCCAUGUAGGGCGGAAAAUAUG	6.3	5.25		
CAAUUUAUAUCAGGAUAUACAAUACAAUUAUUAGUAGAAGGGAUUAAUACAUGAGGAUCACCCAUGUCAUGUGUCAUAAUAACC			22.6	18.1
AACGAUCUAGGAUAUACAUGAGGAUCACCCAUGUAAGAGCCCGAACCGGGCUCCCUCUGUAGAAGGAGGUCAAA			32.7	40.3

Sequence	apparent Kd [1] [nM]	apparent Kd [2] [nM]	apparent Kd [3] [nM]	apparent Kd [4] [nM]
UGUCGGAGCAGAGGAUAUUACAUGAGGAUCACCCAUGUAUGAACCAAUAGCUGGAAACAGCAAUGUAAGAAGGCAGCUCCGACA			5.11	8.82
UGUGUUAUCGGAGGAUAUCGAUAUCAAACAUGAGGAUCACCCAUGUUGAGGAUCACCCAUGUUCACGAGAAGGCCGGCGUACUC	112	194		
UUAUACGUUGAGGAUAUGCGACUUUUUUUAGUUGUAGAAGGCGAUACAUGAGGAUCACCCAUGUUUAUGGGCAU			166	218
UCACGGGAUUGAGGAUAUAUAUUAAUUUUUACAAUAGAAGGCAAAUUGUUAGUUUUUUCACUUUACAUGAGGAUCACCCAUGUU			26.2	24
ACCUUACUGGUCAGGAUAUACAGUCUUUGGUGUGUGUAGAAGGGACAUGAGGAUCACCCAUGUAGGUUGCAGCA			70	62.7
GAAAACAGAGGAUAUACAAAAUUGACACGAAAGGUGCAAAAACAUGAGGAUCACCCAUGUAGAAGGCUGAAGAA			24.8	22
AAAAAGUCAGGAUAUGUCAAAGGUCACGAAAGUGACAAAGGACAGAAGGGACAUGAGGAUCACCCAUGUAAAAA			30.2	46.1
GCCAUGUUAGGAUAUGCCAUUAUACUGCUGGGUAUAGAUUGGUAGAAGGAACAUGAGGAUCACCCAUGUUCGGG			83.9	178
GCUGACGAUGUAGGAUAUCUCGACGAUAAGUCGAGAGAAGGACAUGAGGAUCACCCAUGUAAAAUCCCGUCAGCGAGGAAACUC			16.4	23.1
AAAAACUCAGGAUAUAUUAUGGGACAAUGAAGGAAGAUAAAACAUGAGGAUCACCCAUGUAGAAGGGAGAAAAA			58.5	67.5
UUUUAGUGAGGAUAUGUGGCUUCGAUCGUGAGAUCGAGGCUACAGAAGGCACAUGAGGAUCACCCAUGUUCCUA			16.6	81.7
GCACUUACGUUAGGAUAUGGAUCGGAAAACGAUCCAGAAGGAAUAUGGGAACAUGAGGAUCACCCAUGUUCCUCAGACAAGUGC	67.7	35.1		
UGAACUAUGUAGAAGGCCCAUAUUUAUACUUAGGGAGGAUAUACAUGAGGAUCACCCAUGUAUAGAGCAAGUGGACUUGUCACU			17.9	20.2
UGUGCGUAUGUGAGGAUAUGCUGGUCCUUGGAUCGGCAGAAGGCACAUGAGGAUCACCCAUGUGGUGUCGUUCA			264	27.2
GUUACACAUGAGGAUCACCCAUGUAAGGAUAUGCUGCGGUCGCGCUGACGUGACUGCAGCAGAAGGUACACAUG			105	133
UGCGGUAGAGGAUAUACGUAGAUACAGAUUCAUGUAGAACUACAUGAGGAUCACCCAUGUAGAAGGCUAUCGCU			39.2	482
GGGCCCGGUGUGAGGAUAUCGGGUUUGAAAGGGCCCGAGAAGGCACAUGAGGAUCACCCAUGUAAGCCGGGCCC			15.4	14.4
AGUAGAUCAGGAUAUACAUAAAUGAUAAUUAUGUAACUUCAACAUGAGGAUCACCCAUGUAGAAGGGAUCUACA			16.3	15
